Consider one molecule from ChEMBL document CHEMBL4406830, “Galloyl esters of trans-stilbenes are inhibitors of FASN with anticancer activity on non-small cell lung cancer cells” (Eur J Med Chem, 2019).

The source made the active and inactive calls. The calls are words filed in the database; no cut-off is given here.

Test [1] deals with NCI-H1703. Briefly: Antiproliferative activity against human NCI-H1703 cells expressing FASN assessed as reduction in cell viability after 72 hrs by MTS assay. As to conditions: NCI-H1703, 72 h. Type of test: functional, cell-based. An outline of the steps:
(§1)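 ATCC-sourced cells. H1299, H1650, H1703 and PC-9 were grown in RPMI 1640 with 10% FBS. A549 was grown in high-glucose DMEM with 10% FBS and 1 mM pyruvate. SAEC was grown in BEGM. Cells were seeded at 3 × 10^3 per well (H1650 3.5 × 10^3) and left to attach overnight. Serial dilutions from DMSO stocks were added, 0.1% DMSO final, for 72 h at 37 °C, 5% CO2. Medium was replaced, MTS added, and A490 read after 2 h. IC50 was taken from % viability versus log concentration, 3 experiments.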
(Tetrazolium assays rely on reduction of a dye to a coloured formazan, in cell work by metabolically active cells.)

The nature of test [2]: Selectivity index, ratio of IC50 for human SAE cells lacking FASN expression to IC50 for human NCI-H1703 cells expressing FASN. An outline of the steps: (§2)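 Index is the SAEC IC50 divided by the IC50 in the FASN-expressing NSCLC line. IC50s came from MTS viability after 72 h exposure at 37 °C, 5% CO2, DMSO 0.1% v/v. Absorbance was read at 490 nm after 2 h. The fit was % viability against log concentration, with 4 technical repeats and 3 independent experiments. NSCLC lines were grown in RPMI/10% FBS; SAEC in BEGM.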

Test [3] deals with NCI-H1299. The experiment in a line: Antiproliferative activity against human NCI-H1299 cells expressing FASN assessed as reduction in cell viability after 72 hrs by MTS assay. Type of test: functional, cell-based. The following applies: NCI-H1299, 72 h. Summed up: as §1
The nature of test [4]: Selectivity index, ratio of IC50 for human SAE cells lacking FASN expression to IC50 for human NCI-H1299 cells expressing FASN expression. An outline of the steps: as §2
Test [5] deals with NCI-H1650. The experiment in a line: Antiproliferative activity against human NCI-H1650 cells expressing FASN assessed as reduction in cell viability after 72 hrs by MTS assay. As to conditions: NCI-H1650, 72 h. Type of test: functional, cell-based. An outline of the steps:
as §1

A short description of test [6]: Selectivity index, ratio of IC50 for human SAE cells lacking FASN expression to IC50 for human NCI-H1650 cells expressing FASN. An outline of the steps:
as §2

Test [7] has as its system PC-9. The experiment in a line: Antiproliferative activity against human PC9 cells harboring FASN expression and EGFR delE746-A750 mutant assessed as reduction in cell viability after 72 hrs by MTS assay. Type of test: functional, cell-based. As to conditions: PC-9, 72 h. An outline of the steps:
as §1

Test [8] in a line: Cytotoxicity against human SAE cells lacking FASN expression assessed as reduction in cell viability after 72 hrs by MTS assay. It is filed as cell-based. An outline of the steps:
as §1

The subject of test [9] is NCI-H1703. The experiment in a line: Induction of apoptosis in human NCI-H1703 cells expressing FASN assessed as increase in late apoptotic cells at 100 uM after 72 hrs by Annexin-V FITC staining/PI-based flow cytometry. It is filed as functional, cell-based. Summed up:
(§3)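 H1703 or PC-9 cells seeded at 1.5 × 10^5 cells/2 mL in 6-well plates and left to attach overnight. Treated at 100 µM, with a 0.1% DMSO vehicle control, at 37 °C and 5% CO2. Exposure is given as 72 h in the results and 48 h in the methods. Cells were harvested, rinsed in ice-cold PBS, stained with Annexin V-FITC/PI in binding buffer and read by flow cytometry. Early apoptosis was Annexin V+ only; late apoptosis was double positive. Triplicates.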

Test [10] deals with PC-9. Briefly: Induction of apoptosis in human PC9 cells harboring FASN expression and EGFR delE746-A750 mutant at 100 uM after 72 hrs by Annexin-V FITC/PI staining-based flow cytometry. Type of test: functional, cell-based. Summed up:
as §3

Test [11] deals with Fatty acid synthase (Homo sapiens) (UniProt P49327). Briefly: Inhibition of full length human FASN transfected in HeLa cell lysates at 10 uM using acetyl Co-A/malonyl Co-A as substrate preincubated with enzyme for 2 hrs followed by substrate addition measured after 10 mins in presence of NADPH by microplate reader analysis. It is filed as subcellular. The following applies: Lysate. An outline of the steps:
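Human FASN was made by in vitro translation from a FASN plasmid. Lysate was diluted 3:7 in 100 mM potassium phosphate, pH 6.5, 1 mM EDTA. It was preincubated with compound (10 µM final) for 2 h at 37 °C. Buffer containing acetyl-CoA (55 µM) and NADPH (330 µM) was added, then the reaction was started with malonyl-CoA (500 µM stock). A340 was read at 0 and 10 min; triplicates.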

The target is the same in test [12]. The experiment in a line: Inhibition of FASN in human PC9 cells harboring FASN expression and EGFR delE746-A750 mutant assessed as disruption of AKT/FASN positive feedback loop by measuring decrease in FASN expression at 100 uM after 48 hrs by Western immunoblot based densitometric assay relative to control. Type of test: cell-based. An outline of the steps:
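PC-9 or H1703 cells were seeded at 8 × 10^5 per 100 mm dish and treated for 48 h at 1 or 5 µM (or 5, 50 and 100 µM). RIPA lysates were BCA-quantified and run on 8% SDS-PAGE, then transferred to PVDF. Blots were probed for FASN, AKT, phospho-AKT S473 and GAPDH and detected by ECL. Bands were quantified by densitometry and normalised to vehicle control.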
A general note: A western blot detects proteins with antibodies after separation by electrophoresis.

The target is the same in test [13]. The experiment in a line: Inhibition of FASN in human PC9 cells harboring FASN expression and EGFR delE746-A750 mutant assessed as disruption of AKT/FASN positive feedback loop by measuring FASN expression at 100 uM after 48 hrs in presence of exogenous lipid concentrate by Western immunoblot based densitometric assay relative to control. Type of test: cell-based. An outline of the steps:
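PC-9 cells were seeded at 8 × 10^5 per 100 mm dish, attached overnight, then treated 48 h with compound plus chemically defined lipid concentrate. Cells were lysed in RIPA with protease inhibitors and protein quantified by BCA. Lysates were run on 8% SDS-PAGE and blotted to PVDF. Blots were probed for FASN (1:2,000, PBS-T/milk block) and GAPDH. ECL detection; FASN/GAPDH densitometry normalised to untreated control.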

The target is the same in test [14]. Briefly: Inhibition of FASN in human PC9 cells harboring FASN expression and EGFR delE746-A750 mutant assessed as disruption of AKT/FASN positive feedback loop by measuring decrease in ratio of phosphoAKT/AKT expression at 100 uM after 48 hrs by Western immunoblot based densitometric assay relative to control. It is filed as cell-based. Summed up: (§4)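 PC-9 cells were seeded at 8 × 10^5 per 100 mm dish and treated 48 h with compound, with or without chemically defined lipid concentrate (vehicle control included). RIPA lysates with protease inhibitors were BCA-quantified and run on 8% SDS-PAGE, then PVDF. Blots were probed for phospho-AKT Ser473 and total AKT (each 1:1,000, TBS-T/milk block). ECL detection; pAKT/AKT densitometry normalised to untreated control.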

The target is the same in test [15]. Briefly: Inhibition of FASN in human PC9 cells harboring FASN expression and EGFR delE746-A750 mutant assessed as disruption of AKT/FASN positive feedback loop by measuring ratio of phosphoAKT/AKT expression at 100 uM after 48 hrs in presence of exogenous lipid concentrate by Western immunoblot based densitometric assay relative to control. It is filed as cell-based. Summed up:
as §4

Test [16] can be described thus: Selectivity index, ratio of IC50 for human SAE cells lacking FASN expression to IC50 for human PC9 cells harboring FASN expression and EGFR delE746-A750 mutant. An outline of the steps:
as §2

Test [17] relates to A549. The experiment in a line: Antiproliferative activity against human A549 cells expressing FASN assessed as reduction in cell viability after 72 hrs by MTS assay. The following applies: A549, 72 h. Type of test: functional, cell-based. An outline of the steps:
as §1

A short description of test [18]: Selectivity index, ratio of IC50 for human SAE cells lacking FASN expression to IC50 for human A549 cells expressing FASN. Summed up: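 The ratio IC50(SAEC)/IC50(NSCLC line) was calculated from 72 h MTS viability IC50 values.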
The subject of test [19] is PC-9. Briefly: Antiproliferative activity against human PC9 cells harboring FASN expression and EGFR delE746-A750 mutant assessed as cell viability at 100 uM after 72 hrs in presence of exogenous lipid concentrate by MTS assay. It is filed as functional, cell-based. Summed up:
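PC-9 cells seeded at 3 × 10^3 cells/100 µL in RPMI 1640 and left to attach overnight. Compound added as for the viability assay, with DMSO at 0.1% v/v. After 6 h at 37 °C and 5% CO2, chemically defined lipid concentrate was added to 2% v/v final. Incubation then continued 72 h. Viability was read by MTS absorbance at 490 nm against untreated cells, in triplicate.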

Test [20] addresses Fatty acid synthase (Homo sapiens) (UniProt P49327). The experiment in a line: Inhibition of full length human FASN transfected in HeLa cell lysates at 150 uM using acetyl Co-A/malonyl Co-A as substrate preincubated with enzyme for 2 hrs followed by substrate addition measured after 10 mins in presence of NADPH by microplate reader analysis. Type of test: subcellular. As to conditions: Lysate. Summed up:
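Human FASN was made by coupled in vitro translation of a FASN plasmid; the legend calls this HeLa cell lysate. Lysate was diluted 3:7 in 100 mM potassium phosphate pH 6.5 with 1 mM EDTA, then preincubated with compound for 2 h at 37 °C. Buffer containing acetyl-CoA (55 µM) and NADPH (330 µM) was added, and the reaction started with malonyl-CoA solution (500 µM). A340 was read at 0 and 10 min, and inhibition taken against untreated lysate. Triplicates.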

Fatty acid synthase (Homo sapiens), sequence (P49327 whole entry, looked up): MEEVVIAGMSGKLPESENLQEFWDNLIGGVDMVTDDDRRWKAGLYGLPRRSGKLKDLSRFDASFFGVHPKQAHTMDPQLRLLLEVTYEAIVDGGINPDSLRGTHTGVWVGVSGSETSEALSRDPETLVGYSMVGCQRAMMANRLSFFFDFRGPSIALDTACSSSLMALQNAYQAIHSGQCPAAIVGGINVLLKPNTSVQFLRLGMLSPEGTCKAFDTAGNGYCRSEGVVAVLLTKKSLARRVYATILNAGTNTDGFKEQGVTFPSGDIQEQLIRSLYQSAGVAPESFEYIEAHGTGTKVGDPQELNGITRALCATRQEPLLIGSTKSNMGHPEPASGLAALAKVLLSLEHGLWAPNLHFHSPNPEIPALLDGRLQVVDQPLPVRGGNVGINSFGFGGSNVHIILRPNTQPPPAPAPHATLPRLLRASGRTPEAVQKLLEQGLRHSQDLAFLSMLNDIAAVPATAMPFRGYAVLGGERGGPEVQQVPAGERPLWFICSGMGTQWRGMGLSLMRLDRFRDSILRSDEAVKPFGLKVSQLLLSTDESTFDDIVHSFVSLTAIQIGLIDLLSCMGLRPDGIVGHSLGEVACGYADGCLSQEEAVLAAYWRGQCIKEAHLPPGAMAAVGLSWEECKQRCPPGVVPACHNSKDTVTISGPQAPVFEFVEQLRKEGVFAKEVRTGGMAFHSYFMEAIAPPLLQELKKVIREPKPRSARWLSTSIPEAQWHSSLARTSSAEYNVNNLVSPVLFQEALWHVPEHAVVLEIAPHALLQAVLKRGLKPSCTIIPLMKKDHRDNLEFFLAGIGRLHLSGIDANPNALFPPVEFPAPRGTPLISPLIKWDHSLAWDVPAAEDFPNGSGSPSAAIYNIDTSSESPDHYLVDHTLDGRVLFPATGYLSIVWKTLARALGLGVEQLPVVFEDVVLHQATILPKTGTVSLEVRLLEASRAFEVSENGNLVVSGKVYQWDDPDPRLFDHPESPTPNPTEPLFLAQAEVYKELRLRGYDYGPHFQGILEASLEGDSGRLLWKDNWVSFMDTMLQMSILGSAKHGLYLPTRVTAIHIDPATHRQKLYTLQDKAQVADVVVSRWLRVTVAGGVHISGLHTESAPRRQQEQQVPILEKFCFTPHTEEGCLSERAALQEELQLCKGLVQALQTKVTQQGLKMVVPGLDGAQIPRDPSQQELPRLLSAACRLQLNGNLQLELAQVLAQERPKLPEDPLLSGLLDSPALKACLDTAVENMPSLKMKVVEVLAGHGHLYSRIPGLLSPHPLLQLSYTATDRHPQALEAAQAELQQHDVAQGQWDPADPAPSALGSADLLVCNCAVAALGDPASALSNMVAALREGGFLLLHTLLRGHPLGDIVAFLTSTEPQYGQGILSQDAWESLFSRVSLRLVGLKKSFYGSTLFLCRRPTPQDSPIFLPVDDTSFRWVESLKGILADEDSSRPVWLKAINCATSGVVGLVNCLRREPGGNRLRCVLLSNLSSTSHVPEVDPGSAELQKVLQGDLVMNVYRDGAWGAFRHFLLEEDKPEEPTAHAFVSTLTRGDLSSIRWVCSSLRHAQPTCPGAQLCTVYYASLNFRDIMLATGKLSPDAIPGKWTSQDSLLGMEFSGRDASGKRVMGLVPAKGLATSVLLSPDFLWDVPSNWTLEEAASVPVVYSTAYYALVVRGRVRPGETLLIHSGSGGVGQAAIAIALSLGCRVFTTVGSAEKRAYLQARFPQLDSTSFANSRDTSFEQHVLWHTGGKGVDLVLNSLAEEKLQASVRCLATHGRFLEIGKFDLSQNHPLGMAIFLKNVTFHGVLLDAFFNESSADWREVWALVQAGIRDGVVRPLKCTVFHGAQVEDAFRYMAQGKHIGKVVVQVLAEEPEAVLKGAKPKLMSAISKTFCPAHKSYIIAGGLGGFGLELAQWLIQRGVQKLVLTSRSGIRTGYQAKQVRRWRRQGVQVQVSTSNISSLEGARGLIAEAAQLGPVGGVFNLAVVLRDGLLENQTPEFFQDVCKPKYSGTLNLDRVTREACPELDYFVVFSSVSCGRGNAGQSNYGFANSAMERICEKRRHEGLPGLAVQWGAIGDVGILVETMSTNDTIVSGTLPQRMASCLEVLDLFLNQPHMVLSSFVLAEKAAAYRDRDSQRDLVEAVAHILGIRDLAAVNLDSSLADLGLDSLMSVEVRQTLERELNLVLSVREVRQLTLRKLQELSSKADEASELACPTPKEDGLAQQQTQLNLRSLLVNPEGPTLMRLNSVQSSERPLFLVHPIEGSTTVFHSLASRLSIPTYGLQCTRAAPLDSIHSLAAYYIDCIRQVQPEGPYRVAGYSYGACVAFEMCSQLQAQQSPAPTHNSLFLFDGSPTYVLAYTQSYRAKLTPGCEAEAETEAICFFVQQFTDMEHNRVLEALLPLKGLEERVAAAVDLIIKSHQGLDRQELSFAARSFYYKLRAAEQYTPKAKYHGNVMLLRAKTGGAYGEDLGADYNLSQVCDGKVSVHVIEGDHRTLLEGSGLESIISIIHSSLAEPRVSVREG

With `O=C(O[C@@H]1Cc2c(O)cc(O)cc2O[C@@H]1c1cc(O)c(O)c(O)c1)c1cc(O)c(O)c(O)c1` [EPIGALOCATECHIN GALLATE], the IC50 is 17.1 µM in test [1]; 20.6 µM in test [3]; 24.8 µM in test [5]; 77.4 µM in [7]; 110 µM in [8]; 185 µM in [17]. Further, the “Ratio IC50” value is reported as 6.4 in test [2]; 5.3 in test [4]; 4.4 in [6]; 1.4 in [16]; 0.6 in test [18]. Also, the outcome in [9] and in test [10] was Active. For the same molecule, the inhibition result in test [11] and in [19] was “inactive” each time. The Ratio in [12] is 0.06; in test [13], 0.89; in test [14], 0.14; in test [15], 0.67. For the same molecule, the inhibition entry in test [20] was “Active”.

The IC50 is the concentration at which inhibition is half-maximal.
